The sample as a whole holds a higher share of hits than the screen did.
HSF-1 act: increases HSF-1 driven luciferase reporter signal; actives 1.7% (n = 300,000); NIH3T3-HGL HSF-1 luciferase reporter, MG132, 8 h; 100% = twice DMSO control signal; activation, % at 9 µM; AID 504408;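 active = mean replicate activation of at least 50% with a set share of replicates each reaching 50%; inconclusive = only one of those two conditions met; inactive = mean below 50% and too few replicates reaching it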;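 also: 0% = median of the neutral control wells and 100% = twice that signal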
T cruzi inh: blocks replication of Trypanosoma cruzi; T. cruzi beta-gal in NIH3T3, luminescence, 90 h; actives 1.4% (n = 300,000); inhibition, % (test concentration not listed);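 active = mean inhibition across valid replicates above about 55%, limit read from the data; inconclusive = mean below that limit but half or more replicates reach it; inactive = mean below it, under half of replicates reach it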;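 also: signal also drops with host cell toxicity which is not excluded here; 0% = plate median of DMSO wells and 100% = zero luminescence signal; higher percent means less beta-gal luminescence so fewer parasites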
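Test system: β-gal T. cruzi (Tulahuen C4) inside NIH/3T3 cells / Quantity: 5,000 cells/well / Measured by: luminescence from GalScreen with 0.05% NP40, read after 60 min / Medium: DMEM plus 2% FBS / Measure: parasite load inhibition, % / Reagent: Tulahuen C4 trypomastigotes, 5000/well / Schedule: co-culture of at least 90 h after 3 h attachment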
L major viab: Leishmania major promastigote growth inhibition; inhibition, % at 10 µM; actives 9% (n = 200,000); Leishmania major promastigotes, resazurin fluorescence viability; AID 1063; in the data active = inhibition above about 50%;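 also: promastigotes grown with compound for 44 hours at 28 °C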
HSF1 inhib: HSF1 inhibition; NIH3T3-HGL HSE-luciferase, MG132-induced, luminescence 8 h; active compounds read low; actives 0.77% (n = 300,000); activity change, negative = inhibition, % at 7.5 µM (by protocol);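 active = more than half of replicate wells show activity change below -50%, luminescence cut by over half; inconclusive = some wells, but at most half, below -50%; inactive = no replicate well below -50%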;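 also: luciferase reports HSF-1 transcriptional activity via heat shock element; 0% = median of DMSO wells and -100% = zero luminescence signal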
Hsp70 activator: transcriptional activators of Hsp70 | HeLa Hsp70 promoter luciferase reporter, luminescence; scaled: vehicle 0, proteasome-inhibitor control 100% | activation, % at 10 µM | actives 0.04% (n = 200,000);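 active = activation above the mean across all tested compounds plus 3 SD, cutoff set per campaign, cut at about 5.5% in these data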;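 also: 100% = MG132 at 30 µM as the positive control and 0% = DMSO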
Starred values were filed as active, the others as inactive; u = inconclusive; x = no result given.

SMILES	HSF-1 act	T cruzi inh	L major viab	HSF1 inhib	Hsp70 activator
CC(/C=C1\SC(=S)N(CCCC(=O)Nc2ccc(C(=O)O)cc2)C1=O)=C\c1ccccc1	61*	-7	1	11	0
CC1CCc2c(C(=O)NCCN3CCOCC3)csc2C1 (centres undefined)	5	4	17	-1	0
Cc1cccc(/C=C(\c2nc3ccccc3[nH]2)S(=O)(=O)c2ccccc2)c1	344*	47	100*	241	0
CCN(CC(=O)Nc1ccc2c(c1)OCCO2)CC(=O)Nc1ccc2c(c1)OCO2	-2	5	9	-3	0
CCC(=O)N/C(N)=N/c1nc2ccccc2o1	5	-2	x	2	x
O=C(NC(=S)Nc1nc2c(s1)CCCC2)c1ccc(C(=O)c2ccccc2)cc1	-7	23	76*	-1	0
CCOC(=O)C1CCC(CN(Cc2ccccc2C)S(=O)(=O)c2ccc([N+](=O)[O-])cc2)CC1 (centres undefined)	-15	37	86*	-1	0
Cc1ccc2nc(SCn3nnc4ccccc4c3=O)[nH]c2c1	u	-1	2	29	0
O=C(Cn1nc(-c2cccc(Cl)c2)ccc1=O)NCC1COCCO1 (centres undefined)	-4	1	x	1	x
Cc1cccc(C(C)(C)C)c1OCCCCN1CCCC1	-21	39	100*	-3	0
Cn1c(=O)n(C)c2cc(NC(=O)CSc3nnc(-c4ccccc4O)n3-c3ccccc3)ccc21	12	10	60*	13	0
CCc1ccc(NC(=S)NC2CC3CCCC(C2)N3Cc2cccs2)cc1 (centres undefined)	-14	56*	91*	-10	0
Cc1nc(C(=O)NNC(=O)c2cccc(Cl)c2)c(C(F)(F)F)o1	-77	-14	x	-71*	x
O=C1c2ccccc2NC(c2ccc(O)cc2)N1/N=C/c1ccc(O)cc1 (centres undefined)	70*	-12	67*	29	0
COc1cc(CN2CCCC(CCC(=O)NCc3ccc(C)o3)C2)cc2c1OCO2 (centres undefined)	-5	69*	0	-4	0
C/C(CC1CC(C)(C)OC1=O)=N\NC(N)=S (centres undefined)	0	-30	x	2	x
O=C(CSc1cccc[n+]1[O-])CSc1cccc[n+]1[O-]	-1	67*	99*	-3	0
NC(Cc1ccccc1)C(=O)N1CCCCC1 (centres undefined)	10	-7	x	2	x
COc1ccc(-c2c[n+](CC(=O)OC3CC(C)CCC3C(C)C)c3n2CCC3)cc1 (centres undefined)	7	49	100*	3	0
O=C(c1ccccc1)c1ccc2nc(-c3ccco3)c(-c3ccco3)nc2c1	89*	-1	-7	19	0
CC(=O)NC1=NN(C(C)=O)C(c2ccco2)S1 (centres undefined)	0	-5	x	-7	x
Cc1ccc(NC(=O)CCc2c(C)nn(-c3ccc(N4CCCCC4)nn3)c2C)cc1C	56*	22	x	36	x
Cn1c(C(=O)OC(C(=O)NC(C)(C)C)c2cccnc2)cc2sccc21 (centres undefined)	u	64*	95*	16	0
Cc1cccc(N2CCN(C(=O)c3ccc4c(c3)NC(=O)C(CSCc3cccc(F)c3)N4)CC2)c1C (centres undefined)	4	8	x	-3	x
CSCCC(NS(=O)(=O)c1cccs1)C(=O)NCc1ccc(C)cc1 (centres undefined)	-17	-12	1	-7	0
SMILES	HSF-1 act	T cruzi inh	L major viab	HSF1 inhib	Hsp70 activator
CSc1nnc(NC(=O)c2nc(S(=O)(=O)Cc3cccc(C)c3)ncc2Cl)s1	-63	-7	x	u	x
Cc1ccc2cccc(Oc3nnnn3-c3ccccc3)c2n1	9	4	8	-1	0
COc1cc(OC)cc(C(=O)NNC(=O)C(=O)Nc2cc(OC)c(Cl)cc2OC)c1	-2	-14	x	-5	x
COc1cccc(C2c3[nH]c4ccccc4c3C[C@H]3C(=O)N(c4ccccc4C(=O)NCCCN4CCOCC4)C(=O)N23)c1 (some centres undefined)	0	24	x	0	x
COc1ccccc1CNC(=O)C1CCN(S(=O)(=O)c2c(C)noc2C)CC1	0	-9	100*	-2	0
COc1cccc(/C=C/C(=O)c2ccc(NC3=NCCCS3)cc2)c1	12	45	99*	5	0
O=C(CCCCCCN1C(=O)c2ccccc2C1=O)N1CCC(c2ccccc2)C1 (centres undefined)	-71	9	0	-64*	0
CC(=O)NCCNC(=O)c1ccc(CSc2ccc(Cl)cc2)cc1	68*	-5	6	69	0
Cc1ccc(C(=O)N/C(=C\c2ccc(-c3ccccc3[N+](=O)[O-])o2)C(=O)NCCCN(C)C)cc1	31	16	x	3	x
Cc1ccc(-c2c[n+](Cc3ccc(Cl)cc3)c3n2CCC3)cc1	28	61*	x	-3	x
COc1ccc(C2CC(c3ccccc3)=NN2C(=O)COC(=O)c2cnc(Cl)c(Cl)c2)cc1 (centres undefined)	5	4	97*	11	0
O=S1(=O)N[C@H](c2ccccc2)C[C@H](c2ccc(C(F)(F)F)cc2)O1	-67	8	x	-56*	x
CC1CC(C)CN(CCCOc2ccccc2[N+](=O)[O-])C1 (centres undefined)	-8	4	81*	-14	0
CC(C)CCNC(=O)C(c1ccc(O)cc1)N(Cc1cccs1)C(=O)C1COc2ccccc2O1 (centres undefined)	22	64*	100*	9	0
O=C(NN(C(=O)C1CC1)c1nc2ccccc2s1)C1CC1	12	-7	-6	7	0
O=C(CSc1nc2ccccc2c(=O)n1CCCN1CCOCC1)c1c[nH]c2ccccc12	0	21	53*	-11	0
Cc1ccc(OCCCN(C)C)c(Br)c1	1	26	60*	2	0
N#Cc1ccsc1NC(=O)CN1CCN(S(=O)(=O)c2ccc3ccccc3c2)CC1	u	0	65*	37	0
COc1ccc(-c2ccnc(-c3ccc(O)cc3)n2)cc1	29	-26	-3	17	0
Cc1cc(C)c2c(N)c(C(=O)c3ccccc3Cl)sc2n1	5	56*	x	3	x
CCCC(=O)Nc1ccc2c(c1)nc(CCN1CCCCC1)n2C	32	-10	x	5	x
Cc1ccc(CN2C(=O)C(Cc3ccccc3)Nc3ncnc(N4CCN(c5ccccc5)CC4)c32)cc1 (centres undefined)	25	34	x	6	x
Cn1c(=N)n(CC(O)c2ccco2)c2ccccc21 (centres undefined)	1	4	5	-5	0
CCOc1cc(/C=C2\CCC/C(=C\c3cc(Cl)c(O)c(OCC)c3)C2=O)cc(Cl)c1O	316*	22	93*	215	1
COc1ccc(OCC(=O)N2CCC(n3nccc3NC(=O)C3CC3)CC2)cc1	-2	-7	x	2	x
Cc1cc(=O)[nH]c(N=N/C(=N/Nc2ccc(O)cc2)c2ccccc2)n1	38	40	94*	21	0
CC(C)CC(NC(=O)OC(C)(C)C)c1cn([C@@H](Cc2ccc(O)cc2)C(=O)N2CCN(C(=O)OC(C)(C)C)CC2)nn1 (some centres undefined)	-3	38	0	-2	0
Cc1c(C(=O)N2CCOCC2)c(S(=O)(=O)Nc2ccccc2)c(C)n1C	-1	-10	x	0	x
CC(C)Cc1ccc(C(C)C(=O)Nc2ccccc2O)cc1 (centres undefined)	2	-2	x	11	x
COc1cc2c(cc1OC)CN(C1CC(=O)N(c3c(C)cccc3C)C1=O)CC2 (centres undefined)	9	-5	11	-1	0

Screening data deposited in PubChem BioAssay by several laboratories.
